Data published in ChEMBL document CHEMBL2057186, “Application of the bicyclo[1.1.1]pentane motif as a nonclassical phenyl ring bioisostere in the design of a potent and orally active γ-secretase inhibitor” (J Med Chem, 2012).

Columns and labels:
[1] = Ratio of drug level in brain to plasma in 129/sve mouse at 30 mg/kg, po administered as single dose by LC-MS/MS analysis; type: ADME, organism-based; set-up: dose 30 mg/kg, route oral; details: read-out: BPR
Method in brief: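 Wild-type male 129/sve mice were dosed orally once in 98% Phosal 50 PG/2% Tween 80. Brain/plasma ratio was taken as AUC_brain/AUC_plasma, using mean-concentration AUCs from a nonserial design.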

[2] = biological target: Cytochrome P450 2D6 (Homo sapiens, UniProt P10635); test: Inhibition of CYP2D6 in human liver microsomes using dextromethorphan as substrate; type: ADME, Microsome
[3] = test system: Hepatocyte; test: Apparent total intrinsic clearance in human hepatocytes assessed per million cells; type: ADME, cell-based
[4] = test system: Mus musculus; test: Antialzheimer activity in 129/sve mouse assessed as reduction in amyloid beta40 level in CSF at 30 mg/kg, po administered as single dose measured at 1 hr by ELISA relative to vehicle treated control; type: functional; set-up: scale not given: the % may be the effect or the level left
Method in brief: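 Wild-type male 129/sve mice received a single oral dose in Phosal 50 PG/Tween 80 vehicle. Aβ40 was measured in brain, CSF and plasma and Aβ42 in brain over a time course. Levels are expressed as % of vehicle-treated animals. Values are mean ± SEM, n = 5 or 8 per time point.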

[5] = Cmax in Sprague-Dawley rat at 5 mg/kg, po; type: ADME, organism-based; set-up: dose 5 mg/kg, route oral; details: in vivo
Method in brief: (§1)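 Female rats were dosed once, 1 mg/kg iv (2 mL/kg, 0.5 mg/mL) or 5 mg/kg po (10 mL/kg, 0.5 mg/mL). Vehicle was 40% (w/v) hydroxypropyl-β-cyclodextrin. Plasma was sampled to 24 h. Values are means ± SEM (n = 3).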

[6] = Ratio of drug level in brain to plasma in Sprague-Dawley rat; type: ADME; details: read-out: BPR
[7] = Cmax in 129/sve mouse plasma at 30 mg/kg, po administered as single dose by LC-MS/MS analysis; type: ADME, organism-based; set-up: dose 30 mg/kg, route oral
Method in brief: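 Single-dose oral PK in wild-type male 129/sve mice. Formulation was 98% (v/v) Phosal 50 PG with 2% Tween 80. Compound was measured in plasma, brain and CSF. Values are means ± standard deviations (n = 4 or 5).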

[8] = Tmax in Sprague-Dawley rat at 5 mg/kg, po; type: ADME, organism-based; set-up: dose 5 mg/kg, route oral; details: in vivo; method in brief: as §1
[9] = test system: P-gp; test: Efflux ratio of apparent permeability from basal to apical side to apical to basal side of MDCK cells expressing human P-gp; type: ADME, cell-based, Canis lupus familiaris; details: dog, MDCK-MDR1
Method in brief: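 Monolayers were MDCK cells transfected with the human P-glycoprotein (MDR1) gene. Permeability was measured basolateral-to-apical and apical-to-basolateral, and the BA/AB ratio was reported.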

[10] = biological target: Voltage-gated inwardly rectifying potassium channel KCNH2 (Homo sapiens, UniProt Q12809); test: Displacement of dofetilide from human ERG
[11] = biological target: Cytochrome P450 2C9 (Homo sapiens, UniProt P11712); test: Inhibition of CYP2C9 in human liver microsomes using diclofenac as substrate; type: ADME, Microsome
[12] = Oral bioavailability in Sprague-Dawley rat at 5 mg/kg; type: ADME, organism-based; details: in vivo; method in brief: as §1
[13] = organism: Homo sapiens; test: Selectivity for human gamma-seretase over notch signalling protein
[14] = biological target: Gamma-secretase; test: Inhibition of gamma secretase-mediated amyloid beta42 production in human H4 cells expressing human wild-type APP
[15] = Volume of distribution at steady state in Sprague-Dawley rat at 1 mg/kg, iv; type: ADME, organism-based; set-up: dose 1 mg/kg, route intravenous; details: in vivo, read-out: Vdss; method in brief: as §1

Chain of Cytochrome P450 2C9 (P11712 whole entry): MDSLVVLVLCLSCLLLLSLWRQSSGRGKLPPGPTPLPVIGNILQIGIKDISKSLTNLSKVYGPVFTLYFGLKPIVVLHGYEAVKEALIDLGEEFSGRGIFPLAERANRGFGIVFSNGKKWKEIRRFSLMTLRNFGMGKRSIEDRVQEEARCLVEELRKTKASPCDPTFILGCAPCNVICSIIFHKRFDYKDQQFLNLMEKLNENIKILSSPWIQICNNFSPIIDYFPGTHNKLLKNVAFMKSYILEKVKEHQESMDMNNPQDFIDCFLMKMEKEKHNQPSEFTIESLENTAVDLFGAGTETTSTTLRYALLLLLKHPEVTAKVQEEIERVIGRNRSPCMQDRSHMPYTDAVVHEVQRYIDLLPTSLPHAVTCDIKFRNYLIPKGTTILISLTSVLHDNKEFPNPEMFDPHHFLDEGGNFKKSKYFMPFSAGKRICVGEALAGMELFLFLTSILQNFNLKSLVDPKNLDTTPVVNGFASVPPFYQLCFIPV
Chain of Voltage-gated inwardly rectifying potassium channel KCNH2 (Q12809 whole entry): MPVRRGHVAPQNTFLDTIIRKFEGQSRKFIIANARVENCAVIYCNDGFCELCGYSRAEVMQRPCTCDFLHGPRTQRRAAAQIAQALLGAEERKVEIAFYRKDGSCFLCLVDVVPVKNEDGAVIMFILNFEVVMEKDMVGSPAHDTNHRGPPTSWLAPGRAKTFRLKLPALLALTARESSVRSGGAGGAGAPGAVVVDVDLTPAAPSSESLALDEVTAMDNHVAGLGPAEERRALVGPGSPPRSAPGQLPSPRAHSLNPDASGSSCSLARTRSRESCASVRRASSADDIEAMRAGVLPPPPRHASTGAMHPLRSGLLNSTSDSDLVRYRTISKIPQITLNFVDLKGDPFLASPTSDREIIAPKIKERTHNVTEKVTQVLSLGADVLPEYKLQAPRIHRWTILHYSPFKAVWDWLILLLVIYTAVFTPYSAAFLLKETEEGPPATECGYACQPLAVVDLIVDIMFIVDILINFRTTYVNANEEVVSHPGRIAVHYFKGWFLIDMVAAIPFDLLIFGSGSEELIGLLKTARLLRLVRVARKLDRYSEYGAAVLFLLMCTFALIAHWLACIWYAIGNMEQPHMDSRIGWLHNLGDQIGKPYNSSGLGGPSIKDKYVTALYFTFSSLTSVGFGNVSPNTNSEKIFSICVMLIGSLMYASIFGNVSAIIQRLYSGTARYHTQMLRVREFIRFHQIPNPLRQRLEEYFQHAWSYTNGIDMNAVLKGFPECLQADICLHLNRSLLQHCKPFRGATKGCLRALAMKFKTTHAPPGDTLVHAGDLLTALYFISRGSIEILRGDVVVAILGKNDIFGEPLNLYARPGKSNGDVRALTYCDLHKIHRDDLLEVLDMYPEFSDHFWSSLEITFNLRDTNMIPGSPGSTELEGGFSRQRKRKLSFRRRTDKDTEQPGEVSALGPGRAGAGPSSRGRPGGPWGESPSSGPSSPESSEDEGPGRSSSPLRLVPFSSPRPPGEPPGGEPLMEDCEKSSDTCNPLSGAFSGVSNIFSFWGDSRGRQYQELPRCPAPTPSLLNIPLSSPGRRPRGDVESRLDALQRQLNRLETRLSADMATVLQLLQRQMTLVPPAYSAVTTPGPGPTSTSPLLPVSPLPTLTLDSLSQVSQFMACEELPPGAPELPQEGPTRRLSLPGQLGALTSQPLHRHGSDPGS
Chain of Cytochrome P450 2D6 (P10635 whole entry): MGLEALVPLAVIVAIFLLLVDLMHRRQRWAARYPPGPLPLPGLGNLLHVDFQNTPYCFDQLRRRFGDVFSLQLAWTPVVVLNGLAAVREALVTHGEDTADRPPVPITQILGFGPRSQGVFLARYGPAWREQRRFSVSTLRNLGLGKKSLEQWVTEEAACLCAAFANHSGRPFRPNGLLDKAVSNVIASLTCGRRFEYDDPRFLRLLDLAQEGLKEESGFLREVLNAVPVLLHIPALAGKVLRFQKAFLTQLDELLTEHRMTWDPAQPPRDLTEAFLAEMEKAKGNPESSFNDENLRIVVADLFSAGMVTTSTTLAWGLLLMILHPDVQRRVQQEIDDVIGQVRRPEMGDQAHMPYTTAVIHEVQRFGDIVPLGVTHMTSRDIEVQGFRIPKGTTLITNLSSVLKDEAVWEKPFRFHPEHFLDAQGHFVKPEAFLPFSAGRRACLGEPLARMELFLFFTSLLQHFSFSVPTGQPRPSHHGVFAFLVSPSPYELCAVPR

Kp [1]: 0.84 | inhibition (INH) [2]: Not Active | CLt/F [3]: < 3.8 µL/min | Cmax [5]: 1.86 µM | Kp [6]: 0.61 | Cmax [7]: 6.48 µM | Tmax [8]: 2 h | efflux ratio [9]: 1.66 | inhibition (INH) [11]: Not Active | bioavailability [12]: 100% | Selectivity Index [13]: 178 | IC50 [14]: 178 pM | Vd [15]: 2.12 L/kg
Compound: NC(=O)[C@@H](CCC(F)(F)F)N(CC12CC(c3ncon3)(C1)C2)S(=O)(=O)c1ccc(Cl)cc1
Activity [4]: 64% | Activity [10]: Not Active
